The text below walks through data of ChEMBL document CHEMBL1949585, “Design, synthesis and evaluation of telomerase inhibitory, hTERT repressing, and anti-proliferation activities of symmetrical 1,8-disubstituted amidoanthraquinones” (Eur J Med Chem, 2012).

A short description of experiment [1]: Cytotoxicity against human H1299 cells assessed as cell growth at 1 uM after 48 hrs by MTT assay. In kind it is functional. As to conditions: NCI-H1299, 48 h, read-out: Activity. A digest of the protocol: (§1)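 H1299 non-small lung cancer cells were grown in RPMI 1640 with 10% FBS and penicillin/streptomycin at 37 °C in 5% CO2. About 2×10³ cells were seeded per well and held 24 h, then washed with PBS and given fresh medium. Compound, freshly dissolved in DMSO and diluted in complete medium, was added for 48 h. MTT was read at 550 nm after SDS/DMF lysis at 37 °C for 16 h. Values are from three experiments, untreated = 100%, ±SD.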
(Formazan colour is commonly taken as a measure of viable cells.)

A short description of experiment [2]: Cytotoxicity against human H1299 cells assessed as cell growth at 10 uM after 48 hrs by MTT assay. In kind it is functional. As to conditions: NCI-H1299, 48 h, read-out: Activity. The method in brief:
as §1

Experiment [3] in a line: Cytotoxicity against human H1299 cells assessed as cell growth at 100 uM after 48 hrs by MTT assay. The conditions noted are these: NCI-H1299, 48 h, read-out: Activity. It counts as functional. A digest of the protocol: as §1
A short description of experiment [4]: Inhibition of human TERT expression in H1299 cells at 1 uM after 24 hrs by secreted alkaline phosphatase reporter gene assay relative to control; values are per cent of control. The conditions noted are these: NCI-H1299. (In general: Reporter assays use an easily measured gene product as a stand-in for the process of interest.)
A short description of experiment [5]: Inhibition of human TERT expression in H1299 cells at 10 uM after 24 hrs by secreted alkaline phosphatase reporter gene assay relative to control; values are per cent of control. As to conditions: NCI-H1299.
Experiment [6] is described as follows: Inhibition of human TERT expression in H1299 cells at 100 uM after 24 hrs by secreted alkaline phosphatase reporter gene assay relative to control; values are per cent of control. The conditions noted are these: NCI-H1299.

Turning to `CCCN(C)CC(=O)Nc1cccc2c1C(=O)c1c(NC(=O)CN(C)CCC)cccc1C2=O`, the growth at 1 µM in experiment [1] came out at 108%. Moreover, in experiment [2], the growth at 10 µM was found to be 108%. In experiment [3], the growth at 100 µM was determined as 97%. Also, the level, % of control is 85% in experiment [4], 87% in experiment [5] and 45% in experiment [6].
For `COC(=O)CN(C)CC(=O)Nc1cccc2c1C(=O)c1c(NC(=O)CN(C)CC(=O)OC)cccc1C2=O`, the growth at 1 µM in experiment [1] was 71%. In addition, the growth at 10 µM in experiment [2] was 88%. In experiment [3], the growth at 100 µM is 46%. The level, % of control in experiment [4] amounted to 106%; in experiment [5], 95%; in experiment [6] it was 73%.
Regarding `CCN(CC)CCC(=O)Nc1cccc2c1C(=O)c1c(NC(=O)CCN(CC)CC)cccc1C2=O`, the growth at 1 µM in experiment [1] is 97%. In addition, the growth at 10 µM in experiment [2] was 30%. The growth at 100 µM in experiment [3] came to 4%. The results for the level, % of control in experiment [4], in experiment [5] and in experiment [6] were 99%, 35% and 0%, respectively.
In the case of `CC(C)(C)OC(=O)NCCNCCC(=O)Nc1cccc2c1C(=O)c1c(NC(=O)CCNCCNC(=O)OC(C)(C)C)cccc1C2=O`, the growth at 1 µM in experiment [1] was 82%. Moreover, the growth at 10 µM in experiment [2] stood at 78%. Moreover, in experiment [3], the growth at 100 µM stood at 11%. The level, % of control in experiment [4] is 100%; in experiment [5] it was 84%; in experiment [6], 33%.
Take `COC(=O)[C@H](CCSC)NCC(=O)Nc1cccc2c1C(=O)c1c(NC(=O)CN[C@@H](CCSC)C(=O)OC)cccc1C2=O`: in experiment [1], the growth at 1 µM turned out to be 99%. In addition, the growth at 10 µM in experiment [2] came to 78%. In experiment [3], the growth at 100 µM was 60%. Moreover, the level, % of control in experiment [4] was 105%; in experiment [5], 94%; in experiment [6] it was 24%.
Turning to `CNCCC(=O)Nc1cccc2c1C(=O)c1c(NC(=O)CCNC)cccc1C2=O`, in experiment [1], the growth at 1 µM worked out at 117%. In experiment [2], the growth at 10 µM worked out at 107%. Moreover, the growth at 100 µM in experiment [3] came out at 33%. Besides, the level, % of control in experiment [4] was determined as 101%; in experiment [5], 97%; in experiment [6] it was 22%.
Regarding `COC(=O)[C@H](NCC(=O)Nc1cccc2c1C(=O)c1c(NC(=O)CN[C@@H](C(=O)OC)C(C)C)cccc1C2=O)C(C)C`, in experiment [1], the growth at 1 µM is 88%. Moreover, the growth at 10 µM in experiment [2] stood at 80%. The growth at 100 µM in experiment [3] turned out to be 58%. The level, % of control in experiment [4] was determined as 91%; in experiment [5], 95%; in experiment [6] it was 45%.
`COC(=O)[C@@H](NCC(=O)Nc1cccc2c1C(=O)c1c(NC(=O)CN[C@H](C(=O)OC)C(C)C)cccc1C2=O)C(C)C`: the growth at 1 µM in experiment [1] worked out at 99%. In addition, in experiment [2], the growth at 10 µM amounted to 90%. The growth at 100 µM in experiment [3] worked out at 86%. In addition, the level, % of control in experiment [4] stood at 100%; in experiment [5], 49%; in experiment [6], 0%.
For `COC(=O)[C@@H](NCC(=O)Nc1cccc2c1C(=O)c1c(NC(=O)CN[C@H](C(=O)OC)c3ccccc3)cccc1C2=O)c1ccccc1`, in experiment [1], the growth at 1 µM was 77%. For the same compound, the growth at 10 µM in experiment [2] is 59%. Moreover, in experiment [3], the growth at 100 µM was found to be 18%. Also, the level, % of control amounted to 97% in experiment [4], 74% in experiment [5] and 42% in experiment [6].
Turning to `COC(=O)[C@H](CC(C)C)NCC(=O)Nc1cccc2c1C(=O)c1c(NC(=O)CN[C@@H](CC(C)C)C(=O)OC)cccc1C2=O`, the growth at 1 µM in experiment [1] is 112%. The growth at 10 µM in experiment [2] was found to be 102%. For the same compound, the growth at 100 µM in experiment [3] was found to be 96%. Further, the level, % of control was found to be 101% in experiment [4], 101% in experiment [5] and 88% in experiment [6].
Take `CCCN(CCC)CCC(=O)Nc1cccc2c1C(=O)c1c(NC(=O)CCN(CCC)CCC)cccc1C2=O`: in experiment [1], the growth at 1 µM came out at 94%. Besides, the growth at 10 µM in experiment [2] stood at 99%. The growth at 100 µM in experiment [3] stood at 22%. For the same compound, the level, % of control in experiment [4] is 100%; in experiment [5], 100%; in experiment [6], 4%.
As for `O=C(CNCc1cccc(C(F)(F)F)c1)Nc1cccc2c1C(=O)c1c(NC(=O)CNCc3cccc(C(F)(F)F)c3)cccc1C2=O`, in experiment [1], the growth at 1 µM came to 97%. For the same compound, the growth at 10 µM in experiment [2] stood at 93%. In addition, the growth at 100 µM in experiment [3] came to 93%. Further, the level, % of control came to 75% in experiment [4], 84% in experiment [5] and 33% in experiment [6].
For the compound `CC(C)CNCCC(=O)Nc1cccc2c1C(=O)c1c(NC(=O)CCNCC(C)C)cccc1C2=O`, the growth at 1 µM in experiment [1] is 73%. Besides, the growth at 10 µM in experiment [2] came out at 4%. For the same compound, the growth at 100 µM in experiment [3] was determined as 0%. Besides, the level, % of control amounted to 96% in experiment [4], 29% in experiment [5] and 0% in experiment [6].
`O=C(CCNCc1cc(F)cc(F)c1)Nc1cccc2c1C(=O)c1c(NC(=O)CCNCc3cc(F)cc(F)c3)cccc1C2=O`: the growth at 1 µM in experiment [1] came to 93%. Further, the growth at 10 µM in experiment [2] stood at 87%. Also, the growth at 100 µM in experiment [3] is 6%. Besides, the level, % of control in experiment [4] came out at 98%; in experiment [5] it was 100%; in experiment [6], 3%.
Turning to `CCN(C)CC(=O)Nc1cccc2c1C(=O)c1c(NC(=O)CN(C)CC)cccc1C2=O`, the growth at 1 µM in experiment [1] is 100%. In experiment [2], the growth at 10 µM is 101%. In experiment [3], the growth at 100 µM was 73%. Moreover, the level, % of control in experiment [4] was determined as 102%; in experiment [5], 95%; in experiment [6], 20%.
For the compound `COC(=O)[C@@H]1CCCN1CC(=O)Nc1cccc2c1C(=O)c1c(NC(=O)CN3CCC[C@H]3C(=O)OC)cccc1C2=O`, in experiment [1], the growth at 1 µM came to 88%. Moreover, the growth at 10 µM in experiment [2] was found to be 104%. In experiment [3], the growth at 100 µM was 93%. In addition, the level, % of control in experiment [4] was 87%; in experiment [5], 59%; in experiment [6] it was 8%.
With `COC(=O)[C@@H](C)NCC(=O)Nc1cccc2c1C(=O)c1c(NC(=O)CN[C@H](C)C(=O)OC)cccc1C2=O`, the growth at 1 µM in experiment [1] was 56%. Moreover, in experiment [2], the growth at 10 µM worked out at 50%. Further, the growth at 100 µM in experiment [3] is 10%. Moreover, the values for the level, % of control in experiment [4], in experiment [5] and in experiment [6] were 83%, 74% and 66%, respectively.
For `CCCN(CCC)CC(=O)Nc1cccc2c1C(=O)c1c(NC(=O)CN(CCC)CCC)cccc1C2=O`, in experiment [1], the growth at 1 µM was 90%. Besides, in experiment [2], the growth at 10 µM is 76%. In experiment [3], the growth at 100 µM worked out at 66%. The level, % of control in experiment [4] was determined as 105%; in experiment [5], 101%; in experiment [6] it was 94%.
For `CC(C)NCC(=O)Nc1cccc2c1C(=O)c1c(NC(=O)CNC(C)C)cccc1C2=O`, the growth at 1 µM in experiment [1] is 89%. The growth at 10 µM in experiment [2] came to 86%. The growth at 100 µM in experiment [3] amounted to 14%. The level, % of control in experiment [4] was determined as 103%; in experiment [5] it was 101%; in experiment [6], 35%.
As to `CCNCC(=O)Nc1cccc2c1C(=O)c1c(NC(=O)CNCC)cccc1C2=O`, the growth at 1 µM in experiment [1] stood at 106%. Further, the growth at 10 µM in experiment [2] was found to be 87%. Also, the growth at 100 µM in experiment [3] amounted to 17%. Further, the level, % of control was 103% in experiment [4], 92% in experiment [5] and 2% in experiment [6].
As for `CCN(C)CCC(=O)Nc1cccc2c1C(=O)c1c(NC(=O)CCN(C)CC)cccc1C2=O`, the growth at 1 µM in experiment [1] is 96%. In experiment [2], the growth at 10 µM is 23%. Also, in experiment [3], the growth at 100 µM came to 12%. Besides, the level, % of control in experiment [4] stood at 110%; in experiment [5], 19%; in experiment [6], 0%.
Regarding `COC(=O)[C@H](C)NCC(=O)Nc1cccc2c1C(=O)c1c(NC(=O)CN[C@@H](C)C(=O)OC)cccc1C2=O`, the growth at 1 µM in experiment [1] was found to be 98%. The growth at 10 µM in experiment [2] is 104%. For the same compound, in experiment [3], the growth at 100 µM was 96%. Besides, the level, % of control in experiment [4] is 99%; in experiment [5], 93%; in experiment [6], 67%.
As to `CC(C)CNCC(=O)Nc1cccc2c1C(=O)c1c(NC(=O)CNCC(C)C)cccc1C2=O`, the growth at 1 µM in experiment [1] was 53%. For the same compound, the growth at 10 µM in experiment [2] stood at 44%. The growth at 100 µM in experiment [3] amounted to 28%. Moreover, the values for the level, % of control in experiment [4], in experiment [5] and in experiment [6] were 110%, 86% and 77%, respectively.
On to `COc1cccc2c1C(=O)c1c(O)c3c(c(O)c1C2=O)C[C@@](O)(C(=O)CO)C[C@@H]3O[C@H]1C[C@H](N)[C@H](O)[C@H](C)O1` [DOXORUBICIN], for which, in experiment [1], the growth at 1 µM is 17%. Besides, the growth at 10 µM in experiment [2] is 0%. The growth at 100 µM in experiment [3] worked out at 0%. For the same compound, the level, % of control in experiment [4] came to 33%; in experiment [5], 13%; in experiment [6], 5%.
Take `CN(C)CC(=O)Nc1cccc2c1C(=O)c1c(NC(=O)CN(C)C)cccc1C2=O`: the growth at 1 µM in experiment [1] is 72%. For the same compound, the growth at 10 µM in experiment [2] was 61%. The growth at 100 µM in experiment [3] came to 57%. For the same compound, the level, % of control in experiment [4] is 93%; in experiment [5], 96%; in experiment [6] it was 84%.
